Data: ChEMBL document CHEMBL1143122, “Novel analogs of D-e-MAPP and B13. Part 1: synthesis and evaluation as potential anticancer agents” (Bioorg Med Chem, 2008)

Assays:
[1] = system: OVCAR-4; assay: Antiproliferative activity against human OVCAR4 cells after 48 hrs; format: functional; conditions: OVCAR-4, 48 h
Procedure, shortened: (§1)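 NCI 60-cell screen. Cells were grown in RPMI 1640 with 5% FBS and 2 mM L-glutamine, then plated at 5,000–40,000 cells/well according to doubling time and preincubated for 24 h at 37 °C in 5% CO2. Compounds were dissolved in DMSO at 400× the top final concentration and tested at five 10-fold dilutions from 10−4 to 10−8 M for 48 h. Growth was read spectrophotometrically; GI50 is 50% net protein reduction.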

[2] = Antiproliferative activity against human NCI-ADR-RES cells after 48 hrs; format: functional; procedure, shortened: as §1
[3] = system: U-251; assay: Antiproliferative activity against human U251 cells after 48 hrs; format: functional; conditions: U-251, 48 h
Procedure, shortened: (§2)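 NCI 60-cell-line screen. Lines grown in RPMI 1640 with 5% fetal bovine serum and 2 mM L-glutamine, plated at 5,000–40,000 cells/well according to doubling time, left 24 h at 37 °C in 5% CO2. Drug stocks in DMSO at 400-fold the top final concentration. Five 10-fold dilutions, 10−4 to 10−8 M, incubated 48 h. Growth read spectrophotometrically as net protein; GI50 taken as 50% reduction.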

[4] = system: OVCAR-8; assay: Antiproliferative activity against human OVCAR8 cells after 48 hrs; format: functional; conditions: OVCAR-8, 48 h; procedure, shortened: as §1
[5] = system: SN12C; assay: Antiproliferative activity against human SN12C cells after 48 hrs; format: functional; procedure, shortened: as §1
[6] = system: A549; assay: Antiproliferative activity against human A549 cells after 48 hrs; format: functional; conditions: A549, 48 h; procedure, shortened: as §1
[7] = system: CCRF-CEM; assay: Antiproliferative activity against human CCRF-CEM cells after 48 hrs; format: functional; procedure, shortened: as §1
[8] = system: NCI-H460; assay: Antiproliferative activity against human NCI-H460 cells after 48 hrs; format: functional; conditions: NCI-H460, 48 h; procedure, shortened: as §1
[9] = system: HCC 2998; assay: Antiproliferative activity against human HCC2998 cells after 48 hrs; format: functional; conditions: HCC 2998, 48 h; procedure, shortened: as §1
[10] = system: COLO 205; assay: Antiproliferative activity against human COLO205 cells after 48 hrs; format: functional; conditions: COLO 205, 48 h; procedure, shortened: as §1
[11] = system: M14; assay: Antiproliferative activity against human M14 cells after 48 hrs; format: functional; conditions: M14, 48 h; procedure, shortened: as §1
[12] = system: ACHN; assay: Antiproliferative activity against human ACHN cells after 48 hrs; format: functional; procedure, shortened: as §1
[13] = system: NCI-H23; assay: Antiproliferative activity against human NCI-H23 cells after 48 hrs; format: functional; conditions: NCI-H23, 48 h; procedure, shortened: as §1
[14] = system: IGROV-1; assay: Antiproliferative activity against human IGROV1 cells after 48 hrs; format: functional; conditions: IGROV-1, 48 h, read-out: Log TGI (converted); procedure, shortened: as §1
[15] = system: LOX IMVI; assay: Antiproliferative activity against human LOXIMVI cells after 48 hrs; format: functional; procedure, shortened: as §1
[16] = system: RXF 393; assay: Antiproliferative activity against human RXF393 cells after 48 hrs; format: functional; conditions: RXF 393, 48 h; procedure, shortened: as §1
[17] = system: SK-OV-3; assay: Antiproliferative activity against human SKOV3 cells after 48 hrs; format: functional; conditions: SK-OV-3, 48 h; procedure, shortened: as §1
[18] = system: PC-3; assay: Antiproliferative activity against human PC3 cells after 48 hrs; format: functional; conditions: PC-3, 48 h; procedure, shortened: as §1
[19] = system: NCI-H226; assay: Antiproliferative activity against human NCI-H226 cells after 48 hrs; format: functional; conditions: NCI-H226, 48 h; procedure, shortened: as §1
[20] = Antiproliferative activity against human HL60(TB) cells after 48 hrs; format: functional, HL-60(TB); conditions: HL-60, 48 h
Procedure, shortened: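 NCI 60-line panel screen: cells grown in RPMI 1640 with 5% fetal bovine serum and 2 mM L-glutamine, plated at 5,000–40,000 cells/well by doubling time, and preincubated 24 h at 37 °C in 5% CO2. Drugs were solubilised in DMSO at 400-fold the final maximum and tested at five 10-fold dilutions from 10−4 to 10−8 M for 48 h. Net protein was read spectrophotometrically, and the concentration giving 50% reduction was reported as log10 GI50.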

[21] = system: SNB-19; assay: Antiproliferative activity against human SNB19 cells after 48 hrs; format: functional; conditions: SNB-19, 48 h; procedure, shortened: as §1
[22] = system: SF-268; assay: Antiproliferative activity against human SF268 cells after 48 hrs; format: functional; conditions: SF-268, 48 h; procedure, shortened: as §1
[23] = system: OVCAR-5; assay: Antiproliferative activity against human OVCAR5 cells after 48 hrs; format: functional; conditions: OVCAR-5, 48 h; procedure, shortened: as §1
[24] = system: UO-31; assay: Antiproliferative activity against human UO31 cells after 48 hrs; format: functional; conditions: UO-31, 48 h; procedure, shortened: as §2
[25] = system: OVCAR-3; assay: Antiproliferative activity against human OVCAR-3 cells after 48 hrs; format: functional; conditions: OVCAR-3, 48 h; procedure, shortened: as §1
[26] = system: MCF7; assay: Antiproliferative activity against human MCF7 cells after 48 hrs; format: functional, cell-based; conditions: MCF7, 48 h
[27] = system: HCT-15; assay: Antiproliferative activity against human HCT15 cells after 48 hrs; format: functional; procedure, shortened: as §1
[28] = system: MDA-MB-435; assay: Antiproliferative activity against human MDA-MB-435 cells after 48 hrs; format: functional; conditions: Homo sapiens, MDA-MB-435, 48 h; procedure, shortened: as §1
[29] = system: HCT-116; assay: Antiproliferative activity against human HCT116 cells after 48 hrs; format: functional; conditions: HCT-116, 48 h; procedure, shortened: as §1
[30] = system: SF-539; assay: Antiproliferative activity against human SF539 cells after 48 hrs; format: functional; conditions: SF-539, 48 h; procedure, shortened: as §1
[31] = read-out: Log LC50 (the source's name) (converted)

CCCCCCCCCCCCCCN[C@@H](C)[C@H](O)c1ccccc1
GI50 [1]: 2 µM | LC50 [1]: 3.72 µM | TGI ([1]; read-out: Log TGI (converted)): 6.92 µM | GI50 [2]: 1.7 µM | TGI ([2]; read-out: Log TGI (converted)): 3.39 µM | GI50 [3]: 1.82 µM | CC50 [3, 31]: 5.89 µM | TGI ([3]; read-out: Log TGI (converted)): 3.24 µM | GI50 [4]: 1.91 µM | TGI ([4]; read-out: Log TGI (converted)): 4.07 µM | GI50 [5]: 1.82 µM | LC50 (50% net cell kill) [5]: 6.76 µM | TGI ([5]; read-out: Log TGI (converted)): 3.47 µM | GI50 [6]: 1.91 µM | CC50 [6, 31]: 7.08 µM | TGI ([6]; read-out: Log TGI (converted)): 3.63 µM | GI50 [7]: 2.4 µM | CC50 [7, 31]: > 100 µM | TGI ([7]; read-out: Log TGI (converted)): 5.13 µM | GI50 [8]: 1.91 µM | CC50 [8, 31]: 6.31 µM | TGI ([8]; read-out: Log TGI (converted)): 3.47 µM | GI50 [9]: 1.82 µM | CC50 [9, 31]: 5.75 µM | TGI ([9]; read-out: Log TGI (converted)): 3.24 µM | GI50 [10]: 1.74 µM | CC50 [10, 31]: 6.17 µM | TGI ([10]; read-out: Log TGI (converted)): 3.31 µM | GI50 [11]: 1.95 µM | LC50 [11]: 6.31 µM | TGI ([11]; read-out: Log TGI (converted)): 3.55 µM | GI50 [12]: 1.78 µM | CC50 [12, 31]: 6.03 µM | TGI ([12]; read-out: Log TGI (converted)): 3.31 µM | GI50 [13]: 1.82 µM | CC50 [13, 31]: 6.76 µM | TGI ([13]; read-out: Log TGI (converted)): 3.55 µM | TGI [14]: 3.55 µM | GI50 [15]: 1.78 µM | LC50 [15]: 5.89 µM | TGI ([15]; read-out: Log TGI (converted)): 3.24 µM | GI50 [16]: 1.66 µM | CC50 [16, 31]: 6.03 µM | TGI ([16]; read-out: Log TGI (converted)): 3.16 µM | GI50 [17]: 2.34 µM | CC50 [17, 31]: 9.77 µM | TGI ([17]; read-out: Log TGI (converted)): 4.79 µM | GI50 [18]: 2.04 µM | TGI ([18]; read-out: Log TGI (converted)): 3.72 µM | GI50 [19]: 1.95 µM | TGI ([19]; read-out: Log TGI (converted)): 3.8 µM | GI50 [20]: 2 µM | LC50 [20]: 8.13 µM | TGI ([20]; read-out: Log TGI (converted)): 3.98 µM | GI50 [21]: 1.7 µM | CC50 [21, 31]: 5.89 µM | TGI ([21]; read-out: Log TGI (converted)): 3.16 µM | GI50 [22]: 1.78 µM | LC50 [22]: 6.61 µM | TGI ([22]; read-out: Log TGI (converted)): 3.39 µM | GI50 [23]: 1.7 µM | CC50 [23, 31]: 5.75 µM | TGI ([23]; read-out: Log TGI (converted)): 3.16 µM | GI50 [24]: 1.74 µM | LC50 [24]: 6.61 µM | TGI ([24]; read-out: Log TGI (converted)): 3.39 µM | GI50 [25]: 1.66 µM | TGI ([25]; read-out: Log TGI (converted)): 3.16 µM | GI50 [26]: 1.82 µM | LC50 [26]: 6.31 µM | TGI ([26]; read-out: Log TGI (converted)): 3.39 µM | LC50 [27]: 6.31 µM | GI50 ([27]; Homo sapiens, HCT-15, 48 h): 1.91 µM | LC50 ([27]; Homo sapiens, HCT-15, 48 h): 5.89 µM | GI50 [28]: 1.78 µM | LC50 [28]: 5.75 µM | TGI ([28]; read-out: Log TGI (converted)): 3.24 µM | GI50 [29]: 1.86 µM | LC50 [29]: 6.46 µM | TGI ([29]; read-out: Log TGI (converted)): 3.47 µM | GI50 [30]: 1.78 µM | TGI ([30]; read-out: Log TGI (converted)): 3.39 µM
